The source made the active and inactive calls.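 The calls were made as follows, unless noted: active = viability loss from added drug above about 55%, and viability with drug at most 40%, in both replicates (limit read from the data, passing the limit was not always enough); inconclusive = both conditions met in only one replicate; inactive = neither replicate meets both conditions.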 Peptide text beside a SMILES is read from it. * marks the point of attachment. Boc = CC(C)(C)OC(=O)*
What was measured:
[1] = HUVEC growth inhibition – cell-based, human, primary screen (AID 575;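 active = viability at or below 30% in both replicate assays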;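 also: 100% = median of untreated cell wells with 0.1% DMSO on each plate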); details: HUVEC proliferation, CellTiter-Glo luminescence, 72 h; at 10 µM; stronger effect = lower value
Method in brief: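 Test system: primary human umbilical vein endothelial cells. Quantity: 1250 cells/well. Compound: single 10 µM dose, 0.1% DMSO, from 5x medium stock. Timing: 72 h treatment at 37 °C. Detection: ATP-based CellTiter-Glo luminescent read. Benchmarks: vehicle and MePR control wells. Format: 384-well plates coated with collagen.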

[2] = growth inhibitors of H69AR lung tumor, primary screen, human, duplicate replicates (AID 580;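 active = viability at or under a set limit in both replicates, limit being median viability minus 3 SD, cut at about 48% in these data, passing the limit was not always enough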;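 also: 100% = mean luminescence of untreated wells and 0% = no signal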); details: H69AR lung tumor cells viability, ATP luminescence, 72 h; at 10 µM; stronger effect = lower value
[3] = reversal of MRP1-mediated doxorubicin resistance, pilot screen, H69AR cells, doxorubicin co-treatment (AID 601); details: CellTiter-Glo, 72 h, at 10 µM; for differential viability (reversal): stronger effect = higher value
[4] = 384-well plate pilot, post-Golgi transport modulator project, inhibition of yeast transport mutant growth (AID 636; in the data active = inhibition above about 31%); details: absorbance 615 nm, about 18 h, stronger effect = higher value
[5] = growth suppression of yeast trafficking mutant, preliminary HTS, modulators of trafficking downstream of Golgi apparatus project, 1536-format plate, OD 615 nm (AID 637; in the data active = inhibition above about 30%); details: yeast transport mutant growth, absorbance 615 nm, 18 h; stronger effect = higher value
[6] = H69AR cells + 2 uM doxorubicin, measured here: viability with 2 uM doxorubicin, stronger effect = lower value
[7] = H69AR cells, compound alone cytotoxicity

Row | Structure (SMILES) | viability [1] | viability [2] | differential viability (reversal) ([3]; H69AR cells + 2 uM doxorubicin) | viability [3, 6] [%] | viability [3, 7] [%] | inhibition [4] | inhibition [5]
1 | CC1Cc2ccccc2N1C(=O)Cc1cccs1 (stereo not drawn) | 84.8% (inactive) | 108% (inactive) | 16.1% (inactive) | 92.3 | 108 | -1.71% (inactive) | 2.06% (inactive)
2 | Cc1ccc(S(=O)(=O)NCCc2ccncc2)cc1 | 95.4% (inactive) | 110% (inactive) | 10.4% (inactive) | 100 | 110 | -2.47% (inactive) | -0.16% (inactive)
3 | CN(c1ccccc1)S(=O)(=O)c1cc(C(=O)N2CCN(c3ccccn3)CC2)ccc1Cl | 45.3% (inactive) | 88.5% (inactive) | 10.1% (inactive) | 78.4 | 88.5 | 0.39% (inactive) | 2.22% (inactive)
4 | O=S(=O)(c1ccccc1)N1CCSC1c1ccco1 (stereo not drawn) | 83.6% (inactive) | 72.2% (inactive) | -15.6% (inactive) | 87.9 | 72.2 | -0.13% (inactive) | 5.56% (inactive)
5 | CN(c1cccc(NS(=O)(=O)c2cccs2)c1)S(C)(=O)=O | 95.5% (inactive) | 86.8% (inactive) | 2.12% (inactive) | 84.7 | 86.8 | -0.13% (inactive) | 18.1% (inactive)
6 | O=C(CSc1nnc(-c2ccccc2)o1)N1CCc2ccccc2C1 | 85.3% (inactive) | 93.1% (inactive) | 0.04% (inactive) | 93.1 | 93.1 | -4.53% (inactive) | -5.24% (inactive)
7 | O=C(NC1CC2CCC1C2)c1ccc(CN2CCOCC2)cc1 (stereo not drawn) | 99.9% (inactive) | 96.9% (inactive) | 2.98% (inactive) | 93.9 | 96.9 | -2.89% (inactive) | -2.7% (inactive)
8 | COc1ccc(C)cc1-n1nnnc1SCC(=O)NC(=O)NCc1ccco1 | 90.9% (inactive) | 87.3% (inactive) | 9.23% (inactive) | 78.1 | 87.3 | -1.69% (inactive) | 3.17% (inactive)
9 | CCOc1ncccc1C(=O)Nc1ccc2c(C)cc(=O)oc2c1 | 84.1% (inactive) | 93.5% (inactive) | 1.12% (inactive) | 92.4 | 93.5 | -3.77% (inactive) | 6.51% (inactive)
10 | O=C(c1nc2n(n1)C(c1ccc(Cl)cc1)C=C(c1ccccc1)N2)N1CCOCC1 (stereo not drawn) | 96.9% (inactive) | 91.9% (inactive) | -6.89% (inactive) | 98.8 | 91.9 | -1.18% (inactive) | -1.9% (inactive)
11 | CN(Cc1nc(-c2ccncc2)no1)S(=O)(=O)c1ccc(Br)cc1 | 90.4% (inactive) | 89.6% (inactive) | -4.28% (inactive) | 93.9 | 89.6 | -5.32% (inactive) | 1.75% (inactive)
12 | CCc1nnc(NC(=O)CCC(=O)Nc2ccccc2)s1 | 94.8% (inactive) | 90% (inactive) | -2.88% (inactive) | 92.9 | 90 | -4.27% (inactive) | 5.71% (inactive)
13 | COc1ccc(OC)c(NC(=O)Cc2coc3ccc(C)cc23)c1 | 76.7% (inactive) | 82.1% (inactive) | 3.86% (inactive) | 78.3 | 82.1 | -6.05% (inactive) | 0.48% (inactive)
14 | O=C(NCc1ccco1)c1cccc(-c2nnc(-c3ccccc3)o2)c1 | 59.4% (inactive) | 85.8% (inactive) | 5.49% (inactive) | 80.3 | 85.8 | -4.8% (inactive) | 2.86% (inactive)
15 | COc1ccc(CN2C(=O)C(O)(CC(=O)c3c(C)n[nH]c3C)c3ccccc32)cc1OC (stereo not drawn) | 105% (inactive) | 95.4% (inactive) | 3.36% (inactive) | 92 | 95.4 | -0.53% (inactive) | -4.44% (inactive)
16 | CC1(C)CC(=O)c2cc(OCC(=O)N3CCN(c4ccccc4F)CC3)ccc2O1 | 99.1% (inactive) | 91.8% (inactive) | 2.9% (inactive) | 88.9 | 91.8 | -0.13% (inactive) | 2.06% (inactive)
17 | CCc1c(C(=O)Nc2cc(C)ccc2OC)[nH]c(C)c1C(C)=O | 45.3% (inactive) | 82% (inactive) | -1.42% (inactive) | 83.5 | 82 | -2.8% (inactive) | 14.3% (inactive)
18 | COc1ccccc1-c1ccc(Nc2cccc(C(C)=O)c2)nn1 | 55.8% (inactive) | 71.6% (inactive) | 15.8% (inactive) | 55.8 | 71.6 | -0.52% (inactive) | -4.92% (inactive)
19 | COc1cc(NS(=O)(=O)c2cccc3nsnc23)c(C(=O)O)cc1OC | 102% (inactive) | 102% (inactive) | 8.71% (inactive) | 93.4 | 102 | -1.43% (inactive) | -1.9% (inactive)
20 | CCN(CC)CCCN1C(=O)C(=O)/C(=C(/O)c2ccc(C)cc2)C1c1ccccn1 (stereo not drawn) | 98.7% (inactive) | 91.8% (inactive) | -1.81% (inactive) | 93.6 | 91.8 | 6.4% (inactive) | -4.44% (inactive)

Row | Structure (SMILES) | viability [1] | viability [2] | differential viability (reversal) ([3]; H69AR cells + 2 uM doxorubicin) | viability [3, 6] [%] | viability [3, 7] [%] | inhibition [4] | inhibition [5]
21 | C=C(C)CSc1nnc2[nH]c(=O)cc(N)n12 | 65.8% (inactive) | 87.9% (inactive) | 13.4% (inactive) | 74.5 | 87.9 | -2.63% (inactive) | 7.62% (inactive)
22 | Cc1cc(C)n(-c2nc(C)nc3c2cnn3-c2ccccc2)n1 | 87.4% (inactive) | 87.3% (inactive) | -1.5% (inactive) | 88.8 | 87.3 | -3.77% (inactive) | 6.19% (inactive)
23 | CCOC(=O)c1nnn(-c2nonc2NC(C)=O)c1C | 91.7% (inactive) | 98.2% (inactive) | 1.68% (inactive) | 96.5 | 98.2 | -0.65% (inactive) | -4.13% (inactive)
24 | CSc1n[nH]c(NCc2ccccc2)n1 | 96.5% (inactive) | 96.8% (inactive) | 0.755% (inactive) | 96.1 | 96.8 | -5.13% (inactive) | 1.43% (inactive)
25 | COc1ccc(C(=O)Cn2nnc(-c3cccs3)n2)cc1 | 102% (inactive) | 90.9% (inactive) | 4.98% (inactive) | 85.9 | 90.9 | -6.67% (inactive) | -3.65% (inactive)
26 | CCOc1ccc2cc(C#N)c(SCC(=O)N3CCC(C)CC3)nc2c1 | 43.5% (inactive) | 34.4% (active) | 0.44% (inactive) | 33.9 | 34.4 | -8.8% (inactive) | -1.11% (inactive)
27 | CC(C)(C)OC(=O)N1CCCC1C(=O)N1CCCC1C(=O)N1CCCC1C(=O)O (stereo not drawn) (Boc-Pro-Pro-Pro-OH; configuration not given here) | 101% (inactive) | 97.9% (inactive) | 3.05% (inactive) | 94.8 | 97.9 | -5.06% (inactive) | -0.95% (inactive)
28 | COc1cccc(NC(=O)C2CCN(c3ncccn3)CC2)c1 | 90% (inactive) | 94% (inactive) | -2.54% (inactive) | 96.6 | 94 | -6.4% (inactive) | -12.5% (inactive)
29 | CC(=O)Nc1ccc(NC(=O)c2ccccc2F)cc1 | 110% (inactive) | 108% (inactive) | 16.1% (inactive) | 92.2 | 108 | -1.82% (inactive) | -4.13% (inactive)
30 | CCc1nnc(NC(=O)CSc2nnc(-c3ccoc3C)n2CC(C)C)s1 | 85.8% (inactive) | 106% (inactive) | 12.6% (inactive) | 93.8 | 106 | -4.67% (inactive) | 11.3% (inactive)
31 | COc1ccc(CCNC(=O)c2nc3ncccn3n2)cc1OC | 113% (inactive) | 102% (inactive) | 7.66% (inactive) | 94.5 | 102 | -4.08% (inactive) | 7.78% (inactive)
32 | COc1ccc(C2C(C(C)=O)=C(C)N=c3s/c(=C\c4ccc5c(c4)OCO5)c(=O)n32)c(OC)c1 (stereo not drawn) | 77.2% (inactive) | 99.7% (inactive) | -2.84% (inactive) | 103 | 99.7 | -2.08% (inactive) | -4.76% (inactive)
33 | COCCCNC(=O)CC(NS(=O)(=O)c1ccc(Cl)cc1)c1ccco1 (stereo not drawn) | 106% (inactive) | 87.5% (inactive) | 2.94% (inactive) | 84.6 | 87.5 | -0.91% (inactive) | -3.02% (inactive)
34 | CCOc1ccc(OCC)c(NS(=O)(=O)c2ccc3c(c2)n(C)c(=O)c(=O)n3C)c1 | 112% (inactive) | 95.1% (inactive) | 5.37% (inactive) | 89.7 | 95.1 | -0.13% (inactive) | 1.27% (inactive)
35 | CCc1nccn1S(=O)(=O)c1ccc2ccc(C)cc2c1 | 105% (inactive) | 91.3% (inactive) | -2.18% (inactive) | 93.5 | 91.3 | 2.24% (inactive) | -3.49% (inactive)
36 | Cc1nc2ccccc2c(=O)n1NC(=O)c1ccc(F)cc1Cl | 103% (inactive) | 94.2% (inactive) | -4.19% (inactive) | 98.4 | 94.2 | -4.34% (inactive) | 2.22% (inactive)
37 | CC(=O)Nc1ccc(NC2=CC(=O)CC(C)(C)C2)cc1 | 109% (inactive) | 109% (inactive) | 24.2% (inactive) | 85 | 109 | -3.38% (inactive) | 5.08% (inactive)
38 | COc1ccc(-n2c(N)c(C(=O)NCc3ccco3)c3nc4ccccc4nc32)c(OC)c1 | 61.8% (inactive) | 11% (active) | -1.38% (inactive) | 12.4 | 11 | -0.8% (inactive) | -0.16% (inactive)
39 | COc1ccc(OC(C)C(=O)N2CCN(c3ccccn3)CC2)cc1 (stereo not drawn) | 106% (inactive) | 94.4% (inactive) | 5.04% (inactive) | 89.3 | 94.4 | -3.95% (inactive) | -0.32% (inactive)
